In the library only some 2.7% were active in any assay of this set; here they are far more common.
FGF22 binding: FGF22 (human) thermal shift binding | Q9HCT0 | recombinant FGF22 thermal shift, SYPRO orange fluorescence; percent of sucrose octasulfate shift, DMSO zero | activity (Tm shift, normalised), % at 9.99 µM | 340,000 tested, 1.5% active | AID 651658;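 active = mean Tm shift, scaled 0 neutral to 100 positive control, at about 1.3% or above, every replicate too, limit read from the data; inconclusive = no clear call, values can overlap the other calls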
Target sequence (Q9HCT0 whole entry, looked up): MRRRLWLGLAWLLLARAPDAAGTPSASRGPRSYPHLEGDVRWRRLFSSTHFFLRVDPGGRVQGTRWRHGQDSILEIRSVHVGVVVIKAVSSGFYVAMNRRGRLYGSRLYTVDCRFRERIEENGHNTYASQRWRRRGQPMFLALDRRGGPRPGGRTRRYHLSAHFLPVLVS
F508del corr: correctors of CFTR F508del function in bronchial epithelial cells | CFBE cells, YFP halide quenching; stimulated with forskolin plus potentiator P3; % fluorescence drop versus neutral controls | activity (quench increase), % at 7.58 µM | 350,000 tested, 0.36% active | AID 720511;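 active = mean added fluorescence quench of at least 8% versus neutral control, with both replicates also reaching 8%; inconclusive = only one of the mean or replicate conditions met; inactive = mean below 8% and not both replicates reaching 8%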;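 note: cells transiently co-express mutant CFTR-F508del with the halide-sensitive YFP; corrector assay measuring rescue of mutant channel to the surface after 24 h compound exposure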
S100A4 MyoIIA: inhibitors of human S100A4 binding to myosin IIA peptide. S100A4/TAMRA-MyoIIA peptide fluorescence polarization. AID 652163. P26447. inhibition, % at 10.7 µM. 360,000 tested, 0.14% active;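 active = mean inhibition of at least 70% across replicates, with every replicate also reaching that level; inconclusive = mean inhibition reaches 70% but some replicates fall short; inactive = mean inhibition below 70%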
Target sequence (P26447 whole entry, looked up): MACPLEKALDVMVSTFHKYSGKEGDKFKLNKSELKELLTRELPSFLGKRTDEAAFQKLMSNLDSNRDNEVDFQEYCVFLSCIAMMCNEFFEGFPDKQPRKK
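Test system – S100A4 monomer (human) · Compound – single-point compound testing · Schedule – 5 min incubation before reading · Probe or stimulus – TAMRA-labelled myosin IIA heavy-chain peptide probe, 5 nM · Benchmarks – neutral control DMSO, positive control TFP · Medium – Calcium-containing HEPES buffer, pH 7.2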
Env fusion inh: blocks HIV Env-driven cell-cell fusion | HeLa-JRFL Env/CEM21 cell fusion, luciferase | inhibition, % at 12.3 µM | 360,000 tested, 1.1% active;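 active = mean replicate inhibition score of at least 50 and every replicate individually at or above 50; inconclusive = only one of the two criteria met; inactive = mean below 50 and not all replicates reaching 50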;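 note: 0% = plate neutral controls and 100% = maraviroc near 300 nM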
E-sel inducer: induces E-selectin expression in human endothelial cells; activation, % at 7.58 µM; 260,000 tested, 0.37% active; P16581; HUVEC E-selectin immunofluorescence imaging; normalized: neutral wells 0, TNF-alpha wells 100; AID 686992;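 active = mean E-selectin-positive cell signal at least 10% of the positive control, reached in at least 60% of replicates, without over 20% cell loss; inconclusive = no rule given, readout overlaps actives, possibly toxicity-flagged; inactive = the rest, including those meeting only one limit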
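System: HUVEC, human umbilical vein endothelial cells; quantity: 3,000 cells/well; buffer or medium: EGM-2 medium, gelatin-coated wells; dosing: single-point compound dose; detection: immunofluorescence imaging; evaluation: % PE-positive cells; benchmarks: TNF-alpha, DMSO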
An asterisk follows results filed as active; ? = inconclusive; . = not tested or not shown; [ ] = dose if it differs, or a comment.

SMILES | FGF22 binding | F508del corr | S100A4 MyoIIA | Env fusion inh | E-sel inducer
C[C@@H]1CN([C@H](C)CO)S(=O)(=O)c2ccc(-c3ccncc3)cc2O[C@H]1CN(C)Cc1ccc(Oc2ccccc2)cc1 | 0 | 1 | -20 | 46[16.7 µM] | 131*
Cc1nn(CC(=O)NC2CCS(=O)(=O)C2)c(C)c1S(=O)(=O)N(C)C (stereo not given) | 0 | 1 | 1 | . | .
CC(=O)N/N=C(\C)CC(=O)Nc1ccc2c(c1)OCCO2 | 43* | -2 | 2 | -3 | .
O=C(C[C@@H]1CC[C@H]2[C@@H](COC[C@H](O)CN2CC2CCOCC2)O1)NCC1CC1 | 0 | -1 | 1 | 20[16.7 µM] | 0
O=C(NCCc1ccccc1)c1cc(=O)[nH]c2ccccc12 | 43* | 0 | 4 | 0 | .
COc1ccc(NC(=O)Nc2ccc3c(c2)C(=O)N([C@H](C)CO)C[C@H](C)[C@H](CN(C)Cc2ccc4c(c2)OCO4)OCCCC[C@H](C)O3)cc1 | 1 | -2 | 14 | 68*[16.7 µM] | 0
C[C@@H]1CCCCO[C@@H](CN(C)C(=O)Cc2ccccc2)[C@H](C)CN([C@H](C)CO)C(=O)c2cc(NC(=O)C3CCCCC3)ccc2O1 | 0 | 0 | . | 0[16.7 µM] | 0
CCN1C(=O)[C@@H]2[C@@H](c3ccc(-c4ccc(Cl)c(Cl)c4)cc3)N3CCCC[C@@]3(C(=O)OC)[C@@H]2C1=O | 0 | 3 | 4 | 63* | 0
COc1ccc(-c2ccc([C@H]3[C@@H](CO)N4CCCCN(C(=O)c5ccc6c(c5)OCO6)C[C@@H]34)cc2)cc1 | 0 | -5 | -5 | . | 0
CCC(=O)N1[C@H](CO)[C@H](c2ccccc2)C12CN(Cc1nccs1)C2 | 0 | 1 | -11 | . | 0
COC(=O)CC1(C(=O)OC)Oc2ccc(Br)cc2C(=O)N1c1cccc(Cl)c1Cl (stereo not given) | 0 | 2 | 0 | 65* | .
Cc1noc(C)c1S(=O)(=O)N(C)C[C@@H]1Oc2ccc(NC(=O)Nc3ccc(F)cc3)cc2CC(=O)N([C@@H](C)CO)C[C@@H]1C | -1 | 1 | 5 | 55*[16.7 µM] | 51*
CCC(C)NC(=O)c1nc2c(nnn2Cc2ccccc2Cl)c(=O)[nH]1 (stereo not given) | 43* | -1 | -4 | 3 | .
CO[C@@H]1CN(C)C(=O)c2ccc(NC(=O)C3CCOCC3)cc2OC[C@H](C)N(C(=O)c2ccccc2)C[C@H]1C | 0 | -4 | 2 | -13[16.7 µM] | 0
CC(Oc1ccc2c(-c3ccccc3)cc(=O)oc2c1)C(=O)NCCN1CCOCC1 (stereo not given) | 43* | 0 | -3 | 7 | 1
CC(C)c1nnc(NC(=O)Cc2cccs2)s1 | 0 | -2 | 2 | -7 | 0
Fc1ccc(NC(=S)NCCc2ccc(Cl)cc2)cc1 | 0 | . | -6 | -9 | 4
COc1ccc(-n2c(COc3ccccc3)nnc2SCc2ccc(C#N)cc2)cc1 | . | . | . | 18 | .
O=C(CC(CC(=O)c1ccccc1)C(=O)O)c1ccccc1 | . | . | . | 27 | .
COc1ccc(S(=O)(=O)N[C@@H]2C=C[C@@H](CC(=O)N3CCN(c4ccccc4)CC3)O[C@@H]2CO)cc1 | 0 | 1 | -5 | 0[16.7 µM] | -2
O=C(Nc1nc(-c2ccccc2)cs1)C1CCCN(S(=O)(=O)c2cccc([N+](=O)[O-])c2)C1 (stereo not given) | . | . | . | 50 | .
CC(C)NC(=O)N[C@@H]1C[C@@H]2O[C@H](CO)CC[C@@H]2O[C@@H]1CCc1ccc(-c2ccc(F)cc2)cc1 | . | 5 | 1 | . | .
Cc1ccc(-c2nn3c(C)nnc3s2)cc1NC(=O)c1ccc(-c2ccc(Cl)cc2Cl)o1 | . | . | . | 115* | .
Cc1noc(C)c1NC(=O)NCC[C@@H]1CC[C@@H](NC(=O)c2ccncc2)[C@H](CO)O1 | -1 | -2 | 3 | 10[16.7 µM] | 0
COc1ccc([C@@H]2[C@@H]3C(=O)N(C(C)(C)C)C(=O)[C@@H]3[C@]3(CC(C)C)C(=O)N(c4ccccc4)C(=O)N23)cc1 | 0 | 0 | -3 | 81* | .
CCSc1nnc(N2C(=O)C(O)=C(C(=O)c3ccco3)C2c2cccc(OC)c2)s1 (stereo not given) | 0 | 9.3* | 6 | -2 | .
CO[C@H]1CN(C)C(=O)c2cc(NC(=O)c3ccc(F)cc3)ccc2OC[C@@H](C)N(Cc2cocn2)C[C@@H]1C | . | -1 | . | -17[16.7 µM] | 0
